In ChEMBL document CHEMBL2086251, “Arylazolyl(azinyl)thioacetanilides. Part 10: design, synthesis and biological evaluation of novel substituted imidazopyridinylthioacetanilides as potent HIV-1 inhibitors” (Bioorg Med Chem, 2012):

What was measured:
[1] = system: Human immunodeficiency virus 1; test: Antiviral activity against HIV-1 RES056 harboring RT K103N/Y181C mutant gene infected human MT4 cells assessed as inhibition in viral syncytium formation by MTT assay; assay type: functional, organism-based; conditions: Human immunodeficiency virus 1, RES056, MT4
Method in brief: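 MT-4 cells infected with double-mutant RT (K103N/Y181C) HIV-1 RES056; compounds added as serial fivefold dilutions in triplicate wells with mock-infected parallels. Cells at 6 × 10⁵ cells/mL. Viability read by MTT after five days at 540 and 690 nm, median OD of three wells. EC50 is the concentration inhibiting virus-induced syncytium formation by 50%.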

[2] = system: Human immunodeficiency virus 1; test: Antiviral activity against HIV-1 3B infected human MT4 cells assessed as inhibition in viral syncytium formation by MTT assay; assay type: functional, organism-based; conditions: Human immunodeficiency virus 1, 3B
Method in brief: (§1)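 MT-4 cells (6 × 10⁵ cells/mL) infected with HIV-1 IIIB or HIV-2 ROD stock at 100–300 CCID50, with serial fivefold compound dilutions in triplicate wells. After 5 days, viability was read by MTT reduction at 540 and 690 nm, using the median OD of three wells. EC50 is the concentration giving 50% inhibition of virus-induced syncytium formation.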

[3] = Selectivity index, ratio of CC50 for human MT4 cells to EC50 for HIV-1 3B; assay type: toxicity, cell-based; conditions: read-out: Ratio CC50/EC50
Method in brief: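 SI is the ratio CC50/EC50, both taken from parallel 5-day MTT assays in MT-4 cells. CC50 comes from mock-infected cells and EC50 from HIV-1 IIIB-infected cells.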

[4] = Cytotoxicity against mock-infected human MT4 cells by MTT assay; assay type: cell-based
Method in brief: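 Mock-infected MT-4 cells (6 × 10⁵ cells/mL) were run in parallel with the infected wells, with serial fivefold compound dilutions in triplicate. After 5 days, viability was read by MTT at 540 and 690 nm, using the median OD of three wells. CC50 is the concentration that reduces OD540 of mock-infected controls by 50%.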

[5] = system: Human immunodeficiency virus 2; test: Antiviral activity against HIV-2 ROD infected human MT4 cells assessed as inhibition in viral syncytium formation by MTT assay; assay type: functional, organism-based; conditions: Human immunodeficiency virus 2, ISOLATE ROD; method in brief: as §1
[6] = target: Human immunodeficiency virus type 1 reverse transcriptase (Human immunodeficiency virus 1, UniProt Q72547); test: Inhibition of recombinant HIV-1 RT assessed as inhibition of biotin-dUTP incorporation by colorimetric analysis
Method in brief: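 Highly purified recombinant HIV-1 RT was used with a […] homopolymer template primer. Nucleotides were linked to a microtiter plate, and incorporated biotin-dUTP was detected colorimetrically. IC50 is the concentration inhibiting biotin-dUTP incorporation by 50%.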

Cc1cc(C)c(-n2c(SCC(=O)Nc3cccnc3Cl)nc3cnccc32)c(C)c1
EC50 [1]: > 22 µM | EC50 [2]: 1.7 µM | selectivity ratio [3]: 12 | CC50 [4]: 22 µM | EC50 [5]: > 22 µM

Cc1cc(C)c(-n2c(SCC(=O)Nc3ccccc3)nc3cccnc32)c(C)c1
EC50 [2]: > 26 µM | selectivity ratio [3]: < 1 | CC50 [4]: 26 µM | EC50 [5]: > 26 µM

Cc1cc(C)c(-n2c(SCC(=O)Nc3ccccc3Cl)nc3cccnc32)c(C)c1
EC50 [2]: > 3.9 µM | selectivity ratio [3]: < 1 | CC50 [4]: 3.9 µM | EC50 [5]: > 3.9 µM

Cc1cc(C)c(-n2c(SCC(=O)Nc3ccccc3F)nc3cccnc32)c(C)c1
EC50 [2]: > 3.7 µM | selectivity ratio [3]: < 1 | CC50 [4]: 3.7 µM | EC50 [5]: > 3.7 µM

Cc1cc(C)c(-n2c(SCC(=O)Nc3ccccc3Br)nc3cccnc32)c(C)c1
EC50 [2]: > 5.6 µM | selectivity ratio [3]: < 1 | CC50 [4]: 5.6 µM | EC50 [5]: > 5.6 µM

Cc1cc(C)c(-n2c(SCC(=O)Nc3ccc(C)cc3Br)nc3cccnc32)c(C)c1
EC50 [2]: > 0.99 µM | selectivity ratio [3]: < 1 | CC50 [4]: 0.99 µM | EC50 [5]: > 0.99 µM

Cc1cc(C)c(-n2c(SCC(=O)Nc3ccc(C)cc3[N+](=O)[O-])nc3cccnc32)c(C)c1
EC50 [2]: > 144 µM | selectivity ratio [3]: < 1 | CC50 [4]: 144 µM | EC50 [5]: > 144 µM

Cc1cc(C)c(-n2c(SCC(=O)Nc3ccccc3[N+](=O)[O-])nc3cccnc32)c(C)c1
EC50 [1]: > 39 µM | EC50 [2]: ≥ 6.7 µM | selectivity ratio [3]: ≤ 6 | CC50 [4]: 39 µM | EC50 [5]: > 39 µM

CC(=O)c1ccc(NC(=O)CSc2nc3cccnc3n2-c2c(C)cc(C)cc2C)c(Br)c1
EC50 [1]: > 46 µM | EC50 [2]: 3.6 µM | selectivity ratio [3]: 13 | CC50 [4]: 46 µM | EC50 [5]: > 46 µM

Cc1cc(C)c(-n2c(SCC(=O)Nc3cccnc3Cl)nc3cccnc32)c(C)c1
EC50 [2]: > 6 µM | selectivity ratio [3]: < 1 | CC50 [4]: 6 µM | EC50 [5]: > 6 µM

Cc1cc(C)c(-n2c(SCC(=O)Nc3ccc(Cl)cc3Cl)nc3cccnc32)c(C)c1
EC50 [2]: > 3 µM | selectivity ratio [3]: < 1 | CC50 [4]: 3.9 µM | EC50 [5]: > 3 µM

Cc1cc(C)c(-n2c(SCC(=O)Nc3ccccc3C)nc3cccnc32)c(C)c1
EC50 [2]: > 15 µM | selectivity ratio [3]: < 1 | CC50 [4]: 15 µM | EC50 [5]: > 15 µM

COC(=O)c1ccc(NC(=O)CSc2nc3cccnc3n2-c2c(C)cc(C)cc2C)c(Br)c1
EC50 [1]: > 80 µM | EC50 [2]: 8.9 µM | selectivity ratio [3]: 9 | CC50 [4]: 80 µM | EC50 [5]: > 80 µM

CCOC(=O)c1ccc(NC(=O)CSc2nc3cccnc3n2-c2c(C)cc(C)cc2C)c(Br)c1
EC50 [1]: > 117 µM | EC50 [2]: 9.9 µM | selectivity ratio [3]: 12 | CC50 [4]: 117 µM | EC50 [5]: > 117 µM

Cc1cc(C)c(-n2c(SCC(=O)Nc3ccc([N+](=O)[O-])cc3Cl)nc3cccnc32)c(C)c1
EC50 [2]: > 25 µM | selectivity ratio [3]: < 1 | CC50 [4]: 25 µM | EC50 [5]: > 25 µM

Cc1cc(C)c(-n2c(SCC(=O)Nc3ncc(C)cc3Br)nc3cccnc32)c(C)c1
EC50 [2]: > 102 µM | selectivity ratio [3]: < 1 | CC50 [4]: 102 µM | EC50 [5]: > 102 µM

Cc1cc(C)c(-n2c(SCC(=O)Nc3ccc(S(N)(=O)=O)cc3Br)nc3cccnc32)c(C)c1
EC50 [1]: > 22 µM | EC50 [2]: 0.75 µM | selectivity ratio [3]: 30 | CC50 [4]: 22 µM | EC50 [5]: > 22 µM

Cc1cc(C)c(-n2c(SCC(=O)Nc3ccccc3)nc3cnccc32)c(C)c1
EC50 [2]: > 17 µM | selectivity ratio [3]: < 1 | CC50 [4]: 17 µM | EC50 [5]: > 17 µM

Cc1cc(C)c(-n2c(SCC(=O)Nc3ccccc3Cl)nc3cnccc32)c(C)c1
EC50 [2]: > 19 µM | selectivity ratio [3]: < 1 | CC50 [4]: 19 µM | EC50 [5]: > 19 µM

Cc1cc(C)c(-n2c(SCC(=O)Nc3ccccc3F)nc3cnccc32)c(C)c1
EC50 [2]: > 18 µM | selectivity ratio [3]: < 1 | CC50 [4]: 18 µM | EC50 [5]: > 18 µM

Cc1cc(C)c(-n2c(SCC(=O)Nc3ccccc3Br)nc3cnccc32)c(C)c1
EC50 [1]: > 22 µM | EC50 [2]: 5.2 µM | selectivity ratio [3]: 4 | CC50 [4]: 22 µM | EC50 [5]: > 22 µM

Cc1cc(C)c(-n2c(SCC(=O)Nc3ccc(C)cc3Br)nc3cnccc32)c(C)c1
EC50 [2]: > 5.9 µM | selectivity ratio [3]: < 1 | CC50 [4]: 5.9 µM | EC50 [5]: > 5.9 µM

Cc1cc(C)c(-n2c(SCC(=O)Nc3ccc(C)cc3[N+](=O)[O-])nc3cnccc32)c(C)c1
EC50 [1]: > 6.2 µM | EC50 [2]: ≥ 1.2 µM | selectivity ratio [3]: ≤ 5 | CC50 [4]: 6.2 µM | EC50 [5]: > 6.2 µM

Cc1cc(C)c(-n2c(SCC(=O)Nc3ccccc3[N+](=O)[O-])nc3cnccc32)c(C)c1
EC50 [1]: > 9.9 µM | EC50 [2]: 5.7 µM | selectivity ratio [3]: 2 | CC50 [4]: 9.9 µM | EC50 [5]: > 9.9 µM

CC(=O)c1ccc(NC(=O)CSc2nc3cnccc3n2-c2c(C)cc(C)cc2C)c(Br)c1
EC50 [1]: > 61 µM | EC50 [2]: 0.99 µM | selectivity ratio [3]: 61 | CC50 [4]: 61 µM | EC50 [5]: > 61 µM

Cc1cc(C)c(-n2c(SCC(=O)Nc3ccc(Cl)cc3Cl)nc3cnccc32)c(C)c1
EC50 [1]: > 140 µM | EC50 [2]: ≥ 1.1 µM | selectivity ratio [3]: ≤ 127 | CC50 [4]: 140 µM | EC50 [5]: > 140 µM

Cc1cc(C)c(-n2c(SCC(=O)Nc3ccccc3C)nc3cnccc32)c(C)c1
EC50 [2]: > 22 µM | selectivity ratio [3]: < 1 | CC50 [4]: 22 µM | EC50 [5]: > 22 µM

COC(=O)c1ccc(NC(=O)CSc2nc3cnccc3n2-c2c(C)cc(C)cc2C)c(Br)c1
EC50 [1]: > 27 µM | EC50 [2]: ≥ 2.5 µM | selectivity ratio [3]: ≤ 11 | CC50 [4]: 27 µM | EC50 [5]: > 27 µM

CCOC(=O)c1ccc(NC(=O)CSc2nc3cnccc3n2-c2c(C)cc(C)cc2C)c(Br)c1
EC50 [1]: > 22 µM | EC50 [2]: 4.7 µM | selectivity ratio [3]: 5 | CC50 [4]: 22 µM | EC50 [5]: > 22 µM

Cc1cc(C)c(-n2c(SCC(=O)Nc3ccc([N+](=O)[O-])cc3Cl)nc3cnccc32)c(C)c1
EC50 [1]: > 29 µM | EC50 [2]: 1.4 µM | selectivity ratio [3]: 20 | CC50 [4]: 29 µM | EC50 [5]: > 29 µM

Cc1cc(C)c(-n2c(SCC(=O)Nc3ncc(C)cc3Br)nc3cnccc32)c(C)c1
EC50 [2]: > 61 µM | selectivity ratio [3]: < 1 | CC50 [4]: 61 µM | EC50 [5]: > 61 µM

Cc1cc(C)c(-n2c(SCC(=O)Nc3ccc(S(N)(=O)=O)cc3Br)nc3cnccc32)c(C)c1
IC50 [6]: 4.4 µM | EC50 [1]: > 9.7 µM | EC50 [2]: 0.21 µM | selectivity ratio [3]: 46 | CC50 [4]: 9.7 µM | EC50 [5]: > 9.7 µM

O=C(CSc1snnc1-c1ccc(Br)cc1Br)Nc1cccnc1Cl
EC50 [2]: 0.0364 µM | selectivity ratio [3]: > 6460

CC(C)Nc1cccnc1N1CCN(C(=O)c2cc3cc(NS(C)(=O)=O)ccc3[nH]2)CC1 [DELAVIRDINE]
EC50 [1]: > 36.2 µM | selectivity ratio [3]: > 1030 | CC50 [4]: > 36 µM

O=C1Nc2ccc(Cl)cc2[C@@](C#CC2CC2)(C(F)(F)F)O1 [EFAVIRENZ]
selectivity ratio [3]: > 964 | CC50 [4]: > 6.3 µM

Cc1ccnc2c1NC(=O)c1cccnc1N2C1CC1 [NEVIRAPINE]
EC50 [1]: > 15 µM | selectivity ratio [3]: > 75 | CC50 [4]: > 15 µM

Nc1ccn([C@H]2CC[C@@H](CO)O2)c(=O)n1 [ZALCITABINE]
selectivity ratio [3]: > 68 | CC50 [4]: > 95 µM | EC50 [5]: 1.7 µM

Cc1cn([C@H]2C[C@H](N=[N+]=[N-])[C@@H](CO)O2)c(=O)[nH]c1=O [ZIDOVUDINE]
EC50 [1]: 0.01 µM | EC50 [2]: 6 µM | selectivity ratio [3]: ≥ 8300 | CC50 [4]: ≥ 50 µM
